ChEMBL document CHEMBL3102734, “Inhibition of LOX by flavonoids: a structure-activity relationship study” (Eur J Med Chem, 2014)
pIC50, pKi: −log10 of the molar value. The source made the active and inactive calls. No cut-off for these calls is given here.

Legend:
[1] = biological target: T1, Polyunsaturated fatty acid 5-lipoxygenase (Homo sapiens) (UniProt P09917); experiment: Inhibition of 5-LOX-mediated LTB4 production in human neutrophils using arachidonic acid as substrate at 40 uM preincubated for 10 mins followed by substrate addition measured after 8 mins by enzyme immunoassay relative to control
T1 sequence (whole entry): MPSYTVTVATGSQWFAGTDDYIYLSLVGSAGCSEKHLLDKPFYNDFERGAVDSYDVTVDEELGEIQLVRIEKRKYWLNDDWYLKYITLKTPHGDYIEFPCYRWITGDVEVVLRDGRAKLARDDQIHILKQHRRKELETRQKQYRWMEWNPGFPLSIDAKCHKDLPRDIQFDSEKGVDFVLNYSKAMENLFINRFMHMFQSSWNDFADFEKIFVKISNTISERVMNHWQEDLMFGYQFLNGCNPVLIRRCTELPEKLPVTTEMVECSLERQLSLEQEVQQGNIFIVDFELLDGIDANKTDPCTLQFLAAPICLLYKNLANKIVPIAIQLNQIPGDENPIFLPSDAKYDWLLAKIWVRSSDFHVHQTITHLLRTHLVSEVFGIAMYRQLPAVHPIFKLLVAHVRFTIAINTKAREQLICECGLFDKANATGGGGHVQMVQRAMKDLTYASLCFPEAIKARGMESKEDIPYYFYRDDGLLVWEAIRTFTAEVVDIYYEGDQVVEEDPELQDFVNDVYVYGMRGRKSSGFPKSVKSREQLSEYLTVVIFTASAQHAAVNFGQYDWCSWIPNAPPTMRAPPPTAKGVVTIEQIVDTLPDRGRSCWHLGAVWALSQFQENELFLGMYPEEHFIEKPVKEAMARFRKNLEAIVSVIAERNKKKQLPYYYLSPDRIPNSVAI
In short: (§1)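 Isolated human neutrophils held in HBSS on ice; viability checked by trypan blue. Cells at 3.5×10^6 cells/mL equilibrated 10 min at 37 °C. Flavonoids (0.15–40 μM) pre-incubated 10 min, then A23187 (5 μM) plus arachidonic acid (10 μg/mL) added for 8 min. Stopped with cold methanol and centrifuged 13,000 g, 1 min, 4 °C. LTB4 measured by EIA and expressed as % inhibition of control. NDGA (1 μM) positive control. At least three experiments.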

[2] = biological target: T2, Seed linoleate 13S-lipoxygenase-1 (Glycine max, UniProt P08170); experiment: Uncompetitive inhibition of soybean LOX-1 using linoleic acid as substrate preincubated for 5 mins followed by substrate addition by Lineweaver-Burk plot analysis
T2 sequence (P08170 whole entry): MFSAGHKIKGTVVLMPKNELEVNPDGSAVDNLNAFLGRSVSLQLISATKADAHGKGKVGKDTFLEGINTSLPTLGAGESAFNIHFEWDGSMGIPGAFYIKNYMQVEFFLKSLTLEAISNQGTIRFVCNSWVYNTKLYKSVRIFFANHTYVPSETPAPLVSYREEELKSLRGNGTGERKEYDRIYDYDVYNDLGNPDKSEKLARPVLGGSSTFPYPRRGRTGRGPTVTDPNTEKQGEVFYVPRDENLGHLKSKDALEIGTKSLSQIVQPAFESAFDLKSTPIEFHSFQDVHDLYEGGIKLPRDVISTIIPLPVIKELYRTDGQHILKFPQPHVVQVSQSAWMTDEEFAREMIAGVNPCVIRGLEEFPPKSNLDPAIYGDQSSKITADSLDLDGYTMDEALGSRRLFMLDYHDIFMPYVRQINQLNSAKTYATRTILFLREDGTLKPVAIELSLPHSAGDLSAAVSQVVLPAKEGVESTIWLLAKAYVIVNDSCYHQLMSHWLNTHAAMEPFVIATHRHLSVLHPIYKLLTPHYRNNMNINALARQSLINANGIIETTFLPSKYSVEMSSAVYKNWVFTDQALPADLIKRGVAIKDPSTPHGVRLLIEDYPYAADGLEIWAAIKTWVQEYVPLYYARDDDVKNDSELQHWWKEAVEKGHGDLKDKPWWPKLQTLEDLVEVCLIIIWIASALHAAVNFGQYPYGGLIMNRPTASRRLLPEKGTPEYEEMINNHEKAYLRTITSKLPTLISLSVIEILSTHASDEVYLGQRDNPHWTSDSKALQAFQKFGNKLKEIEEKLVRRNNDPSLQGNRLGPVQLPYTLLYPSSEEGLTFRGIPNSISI
In short: (§2)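 Soybean LOX-1 (supplied lyophilized) kinetic assay. Enzyme pre-incubated with inhibitor 5 min, then linoleic acid added. Readings every 30 s for 10 min; rate taken as the 0–3 min slope. Three inhibitor concentrations tested against three substrate concentrations. Inhibition type assigned by nonlinear Michaelis–Menten fitting and Lineweaver–Burk plots. At least four experiments, each in triplicate.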

[3] = biological target: T3, Seed linoleate 13S-lipoxygenase-1 (Glycine max) (UniProt P08170); experiment: Binding affinity to soybean LOX-1 at 1248 uM by STD-[1H] NMR spectroscopic analysis
T3 sequence (whole entry): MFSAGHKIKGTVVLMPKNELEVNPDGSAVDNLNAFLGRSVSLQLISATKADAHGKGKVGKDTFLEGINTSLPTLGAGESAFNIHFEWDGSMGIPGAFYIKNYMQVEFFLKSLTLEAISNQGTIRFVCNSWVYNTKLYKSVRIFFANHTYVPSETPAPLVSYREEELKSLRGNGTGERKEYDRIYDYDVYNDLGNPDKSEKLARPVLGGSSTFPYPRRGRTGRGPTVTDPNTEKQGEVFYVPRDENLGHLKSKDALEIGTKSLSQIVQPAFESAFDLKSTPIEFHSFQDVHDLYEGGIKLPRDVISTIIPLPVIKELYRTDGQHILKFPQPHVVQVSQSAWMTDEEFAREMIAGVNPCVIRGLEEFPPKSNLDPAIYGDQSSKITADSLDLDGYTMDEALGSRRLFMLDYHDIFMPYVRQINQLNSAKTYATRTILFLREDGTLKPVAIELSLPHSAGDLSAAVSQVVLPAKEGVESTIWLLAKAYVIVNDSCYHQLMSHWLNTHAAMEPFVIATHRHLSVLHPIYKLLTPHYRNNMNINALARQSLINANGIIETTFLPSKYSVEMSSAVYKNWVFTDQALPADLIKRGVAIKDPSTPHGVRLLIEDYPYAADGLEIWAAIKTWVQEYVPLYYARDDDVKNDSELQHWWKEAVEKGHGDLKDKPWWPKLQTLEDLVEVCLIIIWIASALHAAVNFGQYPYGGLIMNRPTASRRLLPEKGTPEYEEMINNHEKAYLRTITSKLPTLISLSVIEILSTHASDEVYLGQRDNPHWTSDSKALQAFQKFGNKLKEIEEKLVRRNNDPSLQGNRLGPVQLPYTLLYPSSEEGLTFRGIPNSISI
In short: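 STD-1H NMR at 37 °C, 600 MHz, cryoprobe. Lyophilized soybean LOX-1 in Tris buffer (20 mM Tris, 7 mM (NH4)2SO4, 3.5 mM MgCl2, 0.3 mM DTT in D2O, pH 9.0). Ligand added from a 16.6 mM DMSO-d6 stock. Final concentrations: LOX 4 μM, ligand 1248 μM, ratio 300:1. On-resonance saturation at 1.0 ppm; off-resonance reference at 20000 Hz.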

[4] = biological target: T4, Polyunsaturated fatty acid 5-lipoxygenase (Homo sapiens, UniProt P09917); experiment: Inhibition of 5-LOX-mediated LTB4 production in human neutrophils using arachidonic acid as substrate preincubated for 10 mins followed by substrate addition measured after 8 mins by enzyme immunoassay
T4 sequence (P09917 whole entry): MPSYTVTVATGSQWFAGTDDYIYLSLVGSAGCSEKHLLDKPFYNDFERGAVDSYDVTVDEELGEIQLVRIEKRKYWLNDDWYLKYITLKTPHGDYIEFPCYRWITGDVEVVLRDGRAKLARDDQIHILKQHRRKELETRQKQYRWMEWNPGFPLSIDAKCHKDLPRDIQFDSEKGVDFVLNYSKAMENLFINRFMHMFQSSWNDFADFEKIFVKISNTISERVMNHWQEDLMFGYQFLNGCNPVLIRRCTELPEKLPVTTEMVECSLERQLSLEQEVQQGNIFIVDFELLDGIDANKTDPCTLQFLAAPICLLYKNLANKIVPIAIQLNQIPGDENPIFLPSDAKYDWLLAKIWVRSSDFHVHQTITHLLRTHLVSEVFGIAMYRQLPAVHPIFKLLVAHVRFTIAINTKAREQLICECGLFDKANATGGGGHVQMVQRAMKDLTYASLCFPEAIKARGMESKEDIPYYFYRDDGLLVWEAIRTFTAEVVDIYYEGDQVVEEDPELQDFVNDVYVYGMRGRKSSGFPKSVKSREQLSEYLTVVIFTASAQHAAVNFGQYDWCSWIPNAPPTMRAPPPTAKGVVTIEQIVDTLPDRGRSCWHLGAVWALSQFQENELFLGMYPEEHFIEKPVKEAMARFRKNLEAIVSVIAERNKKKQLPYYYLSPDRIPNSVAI
In short: as §1, with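 “blue.” for “blue. Cells at 3.5×10^6 cells/mL equilibrated 10 min at 37 °C.”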

[5] = biological target: T2, Seed linoleate 13S-lipoxygenase-1; experiment: Mixed noncompetitive type inhibition of soybean LOX-1 using linoleic acid as substrate preincubated for 5 mins followed by substrate addition by Lineweaver-Burk plot analysis
In short: as §2, with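 “added. Conversion to the cis,trans-hydroperoxide followed at 234 nm at 30 °C with continuous soft shaking.” for “added.”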

inhibition [1]	Compound	Activity [3]	also measured
< 50%	O=c1cc(-c2cccc(O)c2)oc2ccccc12		
51.4%	O=c1cc(-c2cccc(O)c2)oc2cc(O)ccc12		

The next lines start with the compound.

Compound	inhibition [1]	Activity [3]	also measured
O=C1c2c(O)cc(O)cc2O[C@H](c2ccc(O)c(O)c2)[C@H]1O	19.9%		
O=C1CC(c2ccc(O)cc2)Oc2cc(O)cc(O)c21 (racemic)	< 50%		
O=c1cc(-c2ccc(O)c(O)c2)oc2cccc(O)c12		Active	pKi [2]: 4.74; pIC50 [4]: 5.54
O=c1cc(-c2ccc(O)cc2)oc2cc(O)cc(O)c12 [APIGENIN]	< 50%	Active	pKi [5]: 3.75
